# The source made the active and inactive calls. No cut-off for these calls is given here.
# Tests used:
# [1] = target: Cyclin-dependent kinase 1 (Homo sapiens) (UniProt P06493); assay: Inhibition of CDK1 (unknown origin)
# K562 [2] = assay: Cell cycle arrest in human K562 cells assessed as accumulation at sub G1 phase at 10 uM after 24 hrs by propidium iodide staining-based flow cytometric analysis (reference value: 15%); type: functional
# MCF7 [3] = assay: Cell cycle arrest in human MCF7 cells assessed as accumulation at G1 phase at 10 uM after 24 hrs by propidium iodide staining-based flow cytometric analysis (reference value: 60.7%); type: functional
# How it was run: (§1)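 MCF-7 cells in DMEM with 10% FBS and penicillin/streptomycin at 37 °C, 5% CO2. Asynchronous cells were treated 24 h, PBS-washed, trypsinized and quenched with 0.1% trypsin inhibitor. Staining used 5× citrate/IGEPAL/spermine/Tris buffer (pH 7.6) with 50 μg/mL propidium iodide. DNA content was read by 488 nm flow cytometry and cell-cycle phases modelled.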
# K562 [4] = assay: Growth inhibition of human K562 cells after 72 hrs by Calcein AM dye based fluorescence assay; type: functional; settings: K562, 72 h
# How it was run: (§2)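 Cells in DMEM with 10% FBS at 37 °C, 5% CO2, treated in triplicate with six doses for 72 h. Calcein AM was added for 1 h and live-cell fluorescence read at 485/538 nm. GI50 was taken from dose-response curves.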
# K562 [5] = assay: Cell cycle arrest in human K562 cells assessed as accumulation at G1 phase at 10 uM after 24 hrs by propidium iodide staining-based flow cytometric analysis (reference value: 34.6%); type: functional
# MCF7 [6] = assay: Growth inhibition of human MCF7 cells after 72 hrs by Calcein AM dye based fluorescence assay; type: functional; settings: MCF7, 72 h; how it was run: as §2
# K562 [7] = assay: Cell cycle arrest in human K562 cells assessed as accumulation at G2/M phase at 10 uM after 24 hrs by propidium iodide staining-based flow cytometric analysis (reference value: 15%); type: functional
# MCF7 [8] = assay: Cell cycle arrest in human MCF7 cells assessed as accumulation at sub G1 phase at 10 uM after 24 hrs by propidium iodide staining-based flow cytometric analysis (reference value: 7.1%); type: functional; how it was run: as §1
# MCF7 [9] = assay: Cell cycle arrest in human MCF7 cells assessed as accumulation at G2/M phase at 10 uM after 24 hrs by propidium iodide staining-based flow cytometric analysis (reference value: 5.3%); type: functional; how it was run: as §1
# K562 [10] = assay: Cell cycle arrest in human K562 cells assessed as accumulation at S phase at 10 uM after 24 hrs by propidium iodide staining-based flow cytometric analysis (reference value: 50.3%); type: functional
# MCF7 [11] = assay: Cell cycle arrest in human MCF7 cells assessed as accumulation at S phase at 10 uM after 24 hrs by propidium iodide staining-based flow cytometric analysis (reference value: 34.1%); type: functional; how it was run: as §1
# MCF7 [12] = assay: Cell cycle arrest in human MCF7 cells assessed as accumulation at S phase at 83 nM after 24 hrs by propidium iodide staining-based flow cytometric analysis (reference value: 34.1%); type: functional; how it was run: as §1
# K562 [13] = assay: Cell cycle arrest in human K562 cells assessed as accumulation at G2/M phase at 83 nM after 24 hrs by propidium iodide staining-based flow cytometric analysis (reference value: 15%); type: functional
# MCF7 [14] = assay: Cell cycle arrest in human MCF7 cells assessed as accumulation at sub G1 phase at 83 nM after 24 hrs by propidium iodide staining-based flow cytometric analysis (reference value: 7.1%); type: functional; how it was run: as §1
# K562 [15] = assay: Cell cycle arrest in human K562 cells assessed as accumulation at G1 phase at 83 nM after 24 hrs by propidium iodide staining-based flow cytometric analysis (reference value: 34.6%); type: functional
# MCF7 [16] = assay: Cell cycle arrest in human MCF7 cells assessed as accumulation at G2/M phase at 83 nM after 24 hrs by propidium iodide staining-based flow cytometric analysis (reference value: 5.3%); type: functional; how it was run: as §1
# K562 [17] = assay: Cell cycle arrest in human K562 cells assessed as accumulation at S phase at 83 nM after 24 hrs by propidium iodide staining-based flow cytometric analysis (reference value: 50.3%); type: functional
# K562 [18] = assay: Cell cycle arrest in human K562 cells assessed as accumulation at sub G1 phase at 83 nM after 24 hrs by propidium iodide staining-based flow cytometric analysis (reference value: 15%); type: functional
# K562 [19] = assay: Cell cycle arrest in human K562 cells assessed as accumulation at G2/M phase assessed as accumulation of histone H3 phosphorylation at serine 10 residues at 40 ng/ml uM after 24 hrs by propidium iodide staining-based flow cytometric analysis (reference value: 2.2%); type: functional
# MCF7 [20] = assay: Cell cycle arrest in human MCF7 cells assessed as accumulation at G1 phase at 83 nM after 24 hrs by propidium iodide staining-based flow cytometric analysis (reference value: 60.7%); type: functional; how it was run: as §1
# Cyclin-dependent kinase 1 (Homo sapiens), sequence (P06493 whole entry, looked up): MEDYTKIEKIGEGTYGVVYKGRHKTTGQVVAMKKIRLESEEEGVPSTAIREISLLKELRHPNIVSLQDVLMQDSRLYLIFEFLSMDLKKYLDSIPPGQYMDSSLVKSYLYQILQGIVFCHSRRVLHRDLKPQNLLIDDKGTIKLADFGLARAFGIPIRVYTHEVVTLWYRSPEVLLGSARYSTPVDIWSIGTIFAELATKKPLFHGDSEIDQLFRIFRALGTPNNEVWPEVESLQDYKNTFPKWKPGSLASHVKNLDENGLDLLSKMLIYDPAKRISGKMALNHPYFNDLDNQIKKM
Structure (SMILES),inhibition [1],Activity (K562 [2]),Activity (MCF7 [3]),GI50 (K562 [4]),Activity (K562 [5]),GI50 (MCF7 [6]),Activity (K562 [7]),Activity (MCF7 [8]),Activity (MCF7 [9]),Activity (K562 [10]),Activity (MCF7 [11]),Activity (MCF7 [12]),Activity (K562 [13]),Activity (MCF7 [14]),Activity (K562 [15]),Activity (MCF7 [16]),Activity (K562 [17]),Activity (K562 [18]),Activity (K562 [19]),Activity (MCF7 [20])
Cc1nc(-c2ccccc2)cc2nn(-c3ccccc3)cc12,inactive,46.2%,65.5%,6.3 µM,13.7%,11 µM,50.2%,11.9%,14.1%,36.1%,20.5%,–,–,–,–,–,–,–,–,–
OCCc1cc2nn(-c3ccccc3)cc2cn1,inactive,–,–,> 100 µM,–,> 100 µM,–,–,–,–,–,–,–,–,–,–,–,–,–,–
CCCCc1cc2nn(-c3ccccc3)cc2cn1,inactive,37.7%,36%,6.7 µM,24.8%,13.3 µM,62.3%,31.1%,33.7%,12.8%,30.3%,–,–,–,–,–,–,–,–,–
Cn1cc2cnc(-c3ccccc3)cc2n1,inactive,–,–,> 100 µM,–,> 100 µM,–,–,–,–,–,–,–,–,–,–,–,–,–,–
Cc1nc(C2CC2)cc2nn(-c3ccccc3)cc12,inactive,15.3%,63.6%,25.9 µM,34.7%,63.5 µM,19.6%,9%,6.3%,45.8%,30.2%,–,–,–,–,–,–,–,–,–
c1ccc(-n2cc3cnc(C4CC4)cc3n2)cc1,inactive,19.6%,64.7%,60.5 µM,32.3%,69.3 µM,15.5%,7.5%,5.9%,52.2%,29.4%,–,–,–,–,–,–,–,–,–
CCCCCc1cc2nn(-c3ccccc3)cc2c(C)n1,inactive,28.3%,50.2%,6.9 µM,21.8%,17 µM,49.9%,31.1%,31.7%,28.3%,18.1%,–,–,–,–,–,–,–,–,–
c1ccc(-c2cc3nn(-c4ccccc4)cc3cn2)cc1,inactive,43%,56.8%,3.4 µM,19.8%,4.8 µM,74.7%,14.3%,17%,5.5%,26.2%,–,–,–,–,–,–,–,–,–
COC(=O)Nc1nc2cc(C(=O)c3cccs3)ccc2[nH]1 [NOCODAZOLE],–,–,–,–,–,–,–,–,–,–,–,49.9%,69.7%,32.1%,3.6%,35.7%,26.8%,49.4%,33.2%,14.4%
CCCCc1cc2nn(-c3ccccc3)cc2c(C(C)C)n1,inactive,47.1%,66.1%,12.9 µM,26.7%,33.3 µM,29%,7.8%,9.4%,44.2%,24.5%,–,–,–,–,–,–,–,–,–
CC(C)c1nccc2nn(-c3ccccc3)cc12,inactive,–,–,> 100 µM,–,98.8 µM,–,–,–,–,–,–,–,–,–,–,–,–,–,–
c1ccc(-n2cc3cnccc3n2)cc1,inactive,–,–,> 100 µM,–,> 100 µM,–,–,–,–,–,–,–,–,–,–,–,–,–,–
Cc1nc(CCO)cc2nn(-c3ccccc3)cc12,inactive,–,–,> 100 µM,–,> 100 µM,–,–,–,–,–,–,–,–,–,–,–,–,–,–
Cc1nccc2nn(-c3ccccc3)cc12,inactive,–,–,> 100 µM,–,> 100 µM,–,–,–,–,–,–,–,–,–,–,–,–,–,–
Cc1nc(-c2ccsc2)cc2nn(-c3ccccc3)cc12,inactive,45.7%,37.2%,10 µM,26.2%,22.2 µM,44.6%,22.7%,31.6%,29.2%,31.2%,–,–,–,–,–,–,–,–,–
CC(C)c1nc(-c2ccccc2)cc2nn(-c3ccccc3)cc12,inactive,21.3%,62.6%,36.8 µM,35.1%,91 µM,18.3%,6.7%,6.9%,46.6%,30.6%,–,–,–,–,–,–,–,–,–
c1ccc(-n2cc3cnc(-c4ccsc4)cc3n2)cc1,inactive,34.2%,39.5%,8.3 µM,21.7%,9.8 µM,41.1%,24.2%,31.4%,37.3%,29.1%,–,–,–,–,–,–,–,–,–
CCCCc1cc2nn(-c3ccccc3)cc2c(C)n1,inactive,40.8%,48.5%,8.5 µM,28.2%,11.1 µM,41.4%,19.3%,27.5%,30.5%,24%,–,–,–,–,–,–,–,–,–
